Values after ≈ are worked out from the molar mass of the structure shown. Active and inactive are the calls of the source. No cut-off for these calls is given here.
Columns and labels:
Enterococcus faecium = test: Antibacterial activity against vancomycin-resistant Enterococcus faecium by micro dilution susceptibility test; format: functional
Summary of the method: (§1)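 Microbroth dilution MIC in Mueller–Hinton broth following CLSI guidelines, vancomycin as positive control; resazurin added as visible growth indicator. Assays run at least in triplicate.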

Staphylococcus aureus [1] = test: Antibacterial activity against Staphylococcus aureus CMCC 26003 by micro dilution susceptibility test; format: functional; summary of the method: as §1
Staphylococcus aureus [2] = test: Bactericidal activity against methicillin-resistant Staphylococcus aureus JCSC 4788 assessed as bacterial killing at 4 MIC measured within 0.5 hrs by time kill assay relative to control; format: functional
Summary of the method: (§2)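 Time-kill per CLSI: overnight MRSA JCSC 4788 adjusted in 0.85% NaCl to 10^6–10^7 CFU mL−1 and exposed to 0.5×, 1×, 2× and 4× MIC at 35 °C, vancomycin as comparator. Viable plate counts at 0.5, 2, 4, 8 and 24 h; two independent experiments.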

Salmonella typhi = test: Antibacterial activity against Salmonella typhi CMCC 44102 by micro dilution susceptibility test; format: functional, Salmonella enterica subsp. enterica serovar Typhi; details: Salmonella enterica; summary of the method: as §1
Staphylococcus aureus [3] = test: Induction of cytoplasmic membrane hyperpolarization in methicillin-resistant Staphylococcus aureus JCSC 4788 at 1 to 2 times MIC measured after 2 mins by Disc3(5) staining based fluorescence spectrophotometric method; format: functional, organism-based
Summary of the method: (§3)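 Exponential-phase MRSA JCSC 4788 washed and set to OD620 0.1 in 5 mM HEPES pH 7. Cells loaded with 0.4 μM DiSC3(5) plus 100 mM KCl for 20 min at 37 °C with agitation. Compound added at 0.5–8× MIC and fluorescence followed at ex 660/em 670 nm; mean ± SD.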

Shigella dysenteriae = test: Antibacterial activity against Shigella dysenteriae CMCC 51252 by micro dilution susceptibility test; format: functional; summary of the method: as §1
Staphylococcus aureus [4] = test: Antibacterial activity against methicillin-resistant Staphylococcus aureus JCSC 4469 by micro dilution susceptibility test; format: functional; summary of the method: as §1
Cutibacterium acnes = test: Antibacterial activity against Propionicibacterium acnes ATCC 6919 by micro dilution susceptibility test; format: functional
Summary of the method: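 Microbroth dilution MIC in Mueller–Hinton broth following CLSI guidelines; […]; resazurin added as visible growth indicator; vancomycin positive control; at least triplicate.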

Staphylococcus aureus [5] = test: Selectivity ratio of MIC for methicillin-resistant Staphylococcus aureus NCTC 10442 to MIC for methicillin-resistant Staphylococcus aureus JCSC 4788; format: functional
MCF7 = test: Cytotoxicity against human MCF7 cells by MTT assay; format: cell-based
Summary of the method: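 MTT viability assay after 24 h exposure to compound at 1.5625–100 µg mL⁻¹; control cells received DMSO at 0.5% (highest test-well level); IC50 given as mean ± SD of at least triplicate runs.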

[6] = Selectivity ratio of IC50 for mouse RAW264.7 cells to MIC for methicillin-resistant Staphylococcus aureus JCSC 4788; format: toxicity
Summary of the method: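 Ratio of 24 h MTT cytotoxicity IC50 (compound 1.5625–100 μg mL−1, 0.5% DMSO control) to MIC against MRSA JCSC 4788 from CLSI microbroth dilution in MHB; IC50 values expressed as mean ± SD.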

Staphylococcus aureus [7] = test: Antibacterial activity against methicillin-resistant Staphylococcus aureus JCSC 4788 in Balb/c mouse skin infection model assessed as reduction in infection-induced morbidity by measuring increase in body weight at 40 ug administered as single dose via intradermal route measured daily for 11 days; format: functional, organism-based
Summary of the method: (§4)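 Female BALB/c mice (18–20 g) injected intradermally in abdominal skin with 0.1 mL of MRSA JCSC 4788 (1×10^8 CFU) mixed with a single 40 μg dose in DMSO; DMSO-vehicle controls. Body weight and lesion size recorded daily for 11 days, ulcers imaged at 3 and 8 days; n = 6, mean ± SD.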

Staphylococcus aureus [8] = test: Antibacterial activity against methicillin-resistant Staphylococcus aureus JCSC 4788 in Balb/c mouse skin infection model assessed as reduction in infection-induced morbidity by measuring decrease in wound size at 40 ug administered as single dose via intradermal route measured daily for 11 days; format: functional, organism-based; summary of the method: as §4
Staphylococcus aureus [9] = test: Induction of membrane disruption in methicillin-resistant Staphylococcus aureus JCSC 4788 assessed as increase in fluorescence intensity at MIC measured after 3 hrs by SYTOX green dye based fluorescence assay; format: functional, organism-based
Summary of the method: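 Exponential-phase MRSA JCSC 4788 washed and set to OD620 0.4 in 0.85% NaCl, exposed to serial compound concentrations for 3 h, then 3 μM SYTOX Green for 20 min. Fluorescence read at ex 504/em 523 nm with melittin as positive control and vancomycin as comparator; mean ± SD, n = 3.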

Staphylococcus aureus [10] = test: Bactericidal activity against methicillin-resistant Staphylococcus aureus JCSC 4788 assessed as reduction in colony forming units at 4 times MIC measured after 4 hrs by time kill assay relative to control; format: functional; set-up: scale not given: the % may be the effect or the level left; summary of the method: as §2
[11] = Selectivity ratio of MIC for methicillin-resistant Staphylococcus aureus N315 to MIC for methicillin-resistant Staphylococcus aureus JCSC 4788; format: functional
Staphylococcus aureus [12] = test: Bactericidal activity against methicillin-resistant Staphylococcus aureus JCSC 4788 assessed as reduction in colony forming units at 2 times MIC measured after 2 hrs by time kill assay relative to control; format: functional; set-up: scale not given: the % may be the effect or the level left; summary of the method: as §2
Staphylococcus aureus [13] = test: Selectivity ratio of MIC for methicillin-resistant Staphylococcus aureus JCSC 3063 to MIC for methicillin-resistant Staphylococcus aureus JCSC 4788; format: functional
Staphylococcus aureus [14] = test: Bactericidal activity against methicillin-resistant Staphylococcus aureus JCSC 4788 assessed as reduction in bacterial growth at 0.5 to 1 times MIC measured within 8 hrs by time kill assay relative to control; format: functional; set-up: scale not given: the % may be the effect or the level left; summary of the method: as §2
Staphylococcus aureus [15] = test: Induction of cytoplasmic membrane depolarization in methicillin-resistant Staphylococcus aureus JCSC 4788 at 0.5 to 2 times MIC measured within 1 min by Disc3(5) staining based fluorescence spectrophotometric method; format: functional, organism-based; summary of the method: as §3
Staphylococcus aureus [16] = test: Induction of cytoplasmic membrane disruption in methicillin-resistant Staphylococcus aureus JCSC 4788 measured after 3 hrs by SYTOX green dye based fluorescence microscopic analysis; format: functional, organism-based
Summary of the method: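 MRSA JCSC 4788 suspension (OD620 0.4) treated with compound or vancomycin for 3 h, stained with 3 μM SYTOX Green, fixed on glass slides and viewed by fluorescence microscopy at 485 nm excitation.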

Staphylococcus aureus [17] = test: Antibacterial activity against methicillin-resistant Staphylococcus aureus JCSC 3063 by micro dilution susceptibility test; format: functional; summary of the method: as §1
Staphylococcus aureus [18] = test: Selectivity ratio of MIC for methicillin-resistant Staphylococcus aureus JCSC 2172 to MIC for methicillin-resistant Staphylococcus aureus JCSC 4788; format: functional
Staphylococcus aureus [19] = test: Antibacterial activity against Staphylococcus aureus ATCC 6538 by micro dilution susceptibility test; format: functional; summary of the method: as §1
Staphylococcus aureus [20] = test: Antibacterial activity against methicillin-resistant Staphylococcus aureus NCTC 10442 by micro dilution susceptibility test; format: functional; summary of the method: as §1
Staphylococcus aureus [21] = test: Bactericidal activity against methicillin-resistant Staphylococcus aureus JCSC 4788 assessed as bacterial killing at 2 MIC measured within 2 hrs by time kill assay relative to control; format: functional; summary of the method: as §2
Paenibacillus polymyxa = test: Antibacterial activity against Bacillus polymyxa GIM 1.467 by micro dilution susceptibility test; format: functional
Summary of the method: (§5)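 Microbroth dilution MIC in Mueller–Hinton broth following CLSI guidelines, with vancomycin as positive control; assays run at least in triplicate.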

Candida albicans = test: Antibacterial activity against Candida albicans ATCC 10231 by micro dilution susceptibility test; format: functional; summary of the method: as §5
Escherichia coli = test: Antibacterial activity against Escherichia coli ATCC 8739 by micro dilution susceptibility test; format: functional; summary of the method: as §5

## CCCCCCCC(=O)c1c(O)cc(O)c2c1OC1=C(C(=O)C(C)(C)C(=O)C1(C)C)C2CC(C)C (centres undefined)
Enterococcus faecium
  MIC: 2 µg/mL (≈ 4.13 µM)
Staphylococcus aureus [1]
  MIC: 0.25 µg/mL (≈ 0.516 µM)
Staphylococcus aureus [2]
  Activity: >90%
Salmonella typhi
  MIC: > 32 µg/mL
Staphylococcus aureus [3]
  Activity: Active
Shigella dysenteriae
  MIC: > 32 µg/mL
Staphylococcus aureus [4]
  MIC: 0.25 µg/mL (≈ 0.516 µM)
Cutibacterium acnes
  MIC: 0.25 µg/mL (≈ 0.516 µM)
Staphylococcus aureus [5]
  Selectivity ratio: 0.5 - 2
MCF7
  IC50: 9.98 µg/mL (≈ 20.6 µM)
[6]
  Selectivity ratio: 22.4
Staphylococcus aureus [7]
  Activity: Active
Staphylococcus aureus [8]
  Activity: Active
Staphylococcus aureus [9]
  Activity: Active
Staphylococcus aureus [10]
  Activity: 99.9%
[11]
  Selectivity ratio: 0.5 to 2
Staphylococcus aureus [12]
  Activity: 99.9%
Staphylococcus aureus [13]
  Selectivity ratio: 0.5 - 2
Staphylococcus aureus [14]
  Activity: >90%
Staphylococcus aureus [15]
  Activity: Active
Staphylococcus aureus [16]
  Activity: Active
Staphylococcus aureus [17]
  MIC: 0.25 µg/mL (≈ 0.516 µM)
Staphylococcus aureus [18]
  Selectivity ratio: 0.5 - 2
Staphylococcus aureus [19]
  MIC: 0.25 µg/mL (≈ 0.516 µM)
Staphylococcus aureus [20]
  MIC: 0.5 µg/mL (≈ 1.03 µM)
Staphylococcus aureus [21]
  Activity: >90%
Paenibacillus polymyxa
  MIC: > 32 µg/mL
Candida albicans
  MIC: > 32 µg/mL
Escherichia coli
  MIC: > 32 µg/mL
